ChEMBL document CHEMBL4428071 (J Med Chem, 2016)
Calls of active or inactive are those of the source. No cut-off for these calls is given here.

Legend:
[1] = system: Mast/stem cell growth factor receptor Kit (Homo sapiens), P10721 [T670I]; test: Inhibition of TEL-fused cKIT T670I mutant (unknown origin) expressed in mouse BA/F3 cells assessed as cell growth inhibition after 72 hrs by cell titer-glo assay; format: cell-based
Summary of the method: (§1)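 Cells seeded at 3000 per well and exposed to serial compound dilutions for 72 h. Viability read by CellTiter-Glo luminescence and normalised to DMSO controls; mean of three independent measurements. BaF3 lines kept IL-3-free in RPMI 1640/10% FBS after retroviral transduction and puromycin selection. GIST lines grown in DMEM/10% FBS.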

[2] = target: T1, Mast/stem cell growth factor receptor Kit (Homo sapiens, UniProt P10721); test: Inhibition of TEL-fused cKIT (unknown origin) expressed in mouse BA/F3 cells assessed as cell growth inhibition after 72 hrs by cell titer-glo assay; format: cell-based
T1 sequence (P10721 whole entry, the tested form may be a part): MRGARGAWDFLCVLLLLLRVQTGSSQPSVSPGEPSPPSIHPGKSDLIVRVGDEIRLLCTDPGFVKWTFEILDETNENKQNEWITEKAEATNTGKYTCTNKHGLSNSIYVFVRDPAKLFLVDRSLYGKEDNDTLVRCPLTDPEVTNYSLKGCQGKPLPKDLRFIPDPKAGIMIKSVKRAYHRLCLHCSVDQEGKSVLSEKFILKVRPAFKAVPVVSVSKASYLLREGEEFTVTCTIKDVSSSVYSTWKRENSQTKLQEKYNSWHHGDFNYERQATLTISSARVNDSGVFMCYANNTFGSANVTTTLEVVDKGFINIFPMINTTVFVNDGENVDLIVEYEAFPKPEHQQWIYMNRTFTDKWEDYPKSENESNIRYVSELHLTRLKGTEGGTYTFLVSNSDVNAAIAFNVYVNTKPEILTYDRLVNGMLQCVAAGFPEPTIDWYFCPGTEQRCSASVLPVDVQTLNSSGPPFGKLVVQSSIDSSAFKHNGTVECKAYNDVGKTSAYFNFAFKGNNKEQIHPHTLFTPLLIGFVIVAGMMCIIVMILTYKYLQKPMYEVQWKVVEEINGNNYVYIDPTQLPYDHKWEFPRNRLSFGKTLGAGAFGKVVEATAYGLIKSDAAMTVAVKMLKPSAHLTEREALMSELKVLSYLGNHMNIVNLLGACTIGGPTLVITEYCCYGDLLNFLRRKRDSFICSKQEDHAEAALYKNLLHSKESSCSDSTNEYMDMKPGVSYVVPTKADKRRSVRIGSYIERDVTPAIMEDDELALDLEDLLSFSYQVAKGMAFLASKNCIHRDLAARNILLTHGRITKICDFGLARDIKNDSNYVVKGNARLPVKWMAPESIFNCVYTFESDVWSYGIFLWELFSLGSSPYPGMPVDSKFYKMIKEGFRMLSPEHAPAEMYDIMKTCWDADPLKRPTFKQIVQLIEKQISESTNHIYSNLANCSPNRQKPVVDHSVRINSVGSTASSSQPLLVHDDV

[3] = Cytotoxicity mouse BA/F3 cells assessed as cell growth inhibition after 72 hrs by cell titer-glo assay; format: cell-based, BaF3; summary of the method: as §1
[4] = system: Mast/stem cell growth factor receptor Kit (Homo sapiens), P10721 [D816V]; test: Inhibition of TEL-fused cKIT D816V mutant (unknown origin) expressed in mouse BA/F3 cells assessed as cell growth inhibition after 72 hrs by cell titer-glo assay; format: cell-based; summary of the method: as §1
Sequence of Mast/stem cell growth factor receptor Kit (Homo sapiens), P10721 [D816V] (P10721 whole entry D816V, the tested form may be a part): as the sequence (P10721 whole entry, the tested form may be a part) above, with D816V counted along it

[5] = system: Mast/stem cell growth factor receptor Kit (Homo sapiens), P10721 [V654A]; test: Inhibition of TEL-fused cKIT V654A mutant (unknown origin) expressed in mouse BA/F3 cells assessed as cell growth inhibition after 72 hrs by cell titer-glo assay; format: cell-based; summary of the method: as §1
Sequence of Mast/stem cell growth factor receptor Kit (Homo sapiens), P10721 [V654A] (P10721 whole entry V654A, the tested form may be a part): as the sequence (P10721 whole entry, the tested form may be a part) above, with V654A counted along it

[6] = organism: Homo sapiens; test: Inhibition of TEL-fused cKIT L567P mutant (unknown origin) expressed in mouse BA/F3 cells assessed as cell growth inhibition after 72 hrs by cell titer-glo assay; format: cell-based; summary of the method: as §1
[7] = system: Mast/stem cell growth factor receptor Kit (Homo sapiens), P10721 [T670I]; conditions: 1 uM
[8] = system: Mast/stem cell growth factor receptor Kit (Homo sapiens), P10721 [T670I]; conditions: 1 uM; remark: listed apart in the source
[9] = system: Mast/stem cell growth factor receptor Kit (Homo sapiens), P10721 [T670I]; conditions: 1 uM; remark: listed apart in the source
[10] = system: Mast/stem cell growth factor receptor Kit (Homo sapiens), P10721 [T670I]; conditions: 1 uM; remark: listed apart in the source
[11] = system: Mast/stem cell growth factor receptor Kit (Homo sapiens), P10721 [T670I]; test: Inhibition of […] cKIT T670I mutant in human GIST-5R cells assessed as cell growth inhibition after 72 hrs by cell titer-glo assay; format: cell-based
[12] = system: Mast/stem cell growth factor receptor Kit (Homo sapiens), P10721 [V559D,V654A]; test: Inhibition of TEL-fused cKIT V559D/V654A double mutant (unknown origin) expressed in mouse BA/F3 cells assessed as cell growth inhibition after 72 hrs by cell titer-glo assay; format: cell-based; summary of the method: as §1
Sequence of Mast/stem cell growth factor receptor Kit (Homo sapiens), P10721 [V559D,V654A] (P10721 whole entry V559D/V654A, the tested form may be a part): as the sequence (P10721 whole entry, the tested form may be a part) above, with V559D, V654A counted along it

[13] = system: Mast/stem cell growth factor receptor Kit (Homo sapiens), P10721 [N822K]; test: Inhibition of TEL-fused cKIT N822K mutant (unknown origin) expressed in mouse BA/F3 cells assessed as cell growth inhibition after 72 hrs by cell titer-glo assay; format: cell-based; summary of the method: as §1
Sequence of Mast/stem cell growth factor receptor Kit (Homo sapiens), P10721 [N822K] (P10721 whole entry N822K, the tested form may be a part): as the sequence (P10721 whole entry, the tested form may be a part) above, with N822K counted along it

[14] = system: Mast/stem cell growth factor receptor Kit (Homo sapiens), P10721 [T670I]; conditions: 1 uM; remark: listed apart in the source
[15] = system: Mast/stem cell growth factor receptor Kit (Homo sapiens), P10721 [T670I]; conditions: 1 uM; remark: listed apart in the source
[16] = target: T1, Mast/stem cell growth factor receptor Kit; test: Inhibition of wild type cKIT in human GIST-T1 cells assessed as cell growth inhibition after 72 hrs by cell titer-glo assay; format: cell-based
Summary of the method: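 GIST-T1 cells (cKIT wt) grown in DMEM with 10% FBS and 1% penicillin/streptomycin at 37 °C, 5% CO2. Viability read by CellTiter-Glo luminescence and normalized to DMSO controls. GI50 taken from the mean of three independent measurements.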

[17] = system: Mast/stem cell growth factor receptor Kit (Homo sapiens), P10721 [V559D,T670I]; test: Inhibition of TEL-fused cKIT T670I/V559D double mutant (unknown origin) expressed in mouse BA/F3 cells assessed as cell growth inhibition after 72 hrs by cell titer-glo assay; format: cell-based; summary of the method: as §1
Sequence of Mast/stem cell growth factor receptor Kit (Homo sapiens), P10721 [V559D,T670I] (P10721 whole entry V559D/T670I, the tested form may be a part): as the sequence (P10721 whole entry, the tested form may be a part) above, with V559D, T670I counted along it

Sequence of Mast/stem cell growth factor receptor Kit (Homo sapiens), P10721 [T670I] (P10721 whole entry T670I, the tested form may be a part): as the sequence (P10721 whole entry, the tested form may be a part) above, with T670I counted along it

Structure (SMILES)	GI50 [1] [nM]	GI50 [2] [nM]	GI50 at 72 h [3] [nM]	also measured
COc1cc2nccc(Oc3cccc(NC(=O)Nc4ccc(N5CCC(NC(=O)C6CCNC(C)C6)CC5)c(C(F)(F)F)c4)c3)c2cc1OC (configuration not stated)	650	460	4000	–
COc1cc2nccc(Oc3cccc(NC(=O)Nc4ccc(N5CCC(NC(=O)C6CCN(C(C)=O)CC6)CC5)c(C(F)(F)F)c4)c3)c2cc1OC	230	59	3400	–
Cc1ccc(NC(=O)c2ccc(CN3CCN(C)CC3)cc2)cc1Nc1nccc(-c2cccnc2)n1 [IMATINIB]	9600	–	> 10000	GI50 [4]: > 10000 nM; GI50 [5]: 700 nM; GI50 [6]: 10 nM; inhibition [7]: inactive; inhibition [8]: inactive; inhibition [9]: inactive; inhibition [10]: inactive; GI50 [11]: 8300 nM; GI50 [12]: 700 nM; GI50 [13]: 360 nM; inhibition [14]: inactive; inhibition [15]: inactive
COc1cc2nccc(Oc3cccc(NC(=O)Nc4ccc(N5CCC(NS(=O)(=O)C6CC6)CC5)c(C(F)(F)F)c4)c3)c2cc1OC	63	140	1900	–
COc1cc2nccc(Oc3cccc(NC(=O)Nc4ccc(N5CCC(NC(=O)C6CCN(C(=O)C7CC7)CC6)CC5)c(C(F)(F)F)c4)c3)c2cc1OC	120	130	800	–
COc1cc2nccc(Oc3cccc(NC(=O)Nc4ccc(N5CCC(NC(=O)C6CCN(C)CC6)CC5)c(C(F)(F)F)c4)c3)c2cc1OC	81	160	1700	–
COc1cc2nccc(Oc3cccc(NC(=O)Nc4ccc(N5CCC(NC(=O)C(C)N)CC5)c(C(F)(F)F)c4)c3)c2cc1OC (single isomer, unassigned)	480	120	3000	–
CCC(=O)NC1CCCN(c2ccc(NC(=O)Nc3cccc(Oc4ccnc5cc(OC)c(OC)cc45)c3)cc2C(F)(F)F)C1 (configuration not stated)	920	280	1310	–
CCN(CC)CCNC(=O)c1c(C)[nH]c(/C=C2\C(=O)Nc3ccc(F)cc32)c1C [SUNITINIB]	5	–	1600	GI50 [4]: 420 nM; GI50 [5]: 6 nM; GI50 [6]: 3 nM; GI50 [16]: 5 nM; GI50 [17]: 7 nM; GI50 [12]: 6 nM
CCC(=O)NC1CCN(c2ccc(C(=O)Nc3cccc(Oc4ccnc5cc(OC)c(OC)cc45)c3)cc2C(F)(F)F)CC1	2700	400	> 10000	–
CCC(=O)NC1CCN(c2ccc(NC(=O)Nc3cccc(Oc4ccnc5cc(OC)c(OC)cc45)c3)cc2)CC1	> 10000	> 10000	> 10000	–
COc1cc2nccc(Oc3cccc(NC(=O)Nc4ccc(N5CCC(NC(=O)CN6CCCC(C)C6)CC5)c(C(F)(F)F)c4)c3)c2cc1OC (configuration not stated)	200	330	870	–
COc1cc2nccc(Oc3cccc(NC(=O)Nc4ccc(N5CCC(NC(=O)C6CCOCC6)CC5)c(C(F)(F)F)c4)c3)c2cc1OC	83	87	2900	–
CCS(=O)(=O)NC1CCN(c2ccc(NC(=O)Nc3cccc(Oc4ccnc5cc(OC)c(OC)cc45)c3)cc2C(F)(F)F)CC1	330	34	6200	–
COc1cc2nccc(Oc3cccc(NC(=O)Nc4ccc(N5CCC(NC(=O)CCN6CCCCC6)CC5)c(C(F)(F)F)c4)c3)c2cc1OC	260	440	7600	–
COc1cc2nccc(Oc3cccc(NC(=O)Nc4ccc(N5CCC(NC(=O)CCC6CCCCN6C)CC5)c(C(F)(F)F)c4)c3)c2cc1OC (configuration not stated)	200	190	1200	–
COc1cc2nccc(Oc3cccc(NC(=O)Nc4ccc(N5CCC(NC(=O)CN6CCCCC6)CC5)c(C(F)(F)F)c4)c3)c2cc1OC	37	120	480	–
CCCS(=O)(=O)NC1CCN(c2ccc(NC(=O)Nc3cccc(Oc4ccnc5cc(OC)c(OC)cc45)c3)cc2C(F)(F)F)CC1	950	59	4230	–
COc1cc2nccc(Oc3cccc(NC(=O)Nc4ccc(N5CCC(NC(=O)C6=CCCCC6)CC5)c(C(F)(F)F)c4)c3)c2cc1OC	760	760	1100	–
CCN1CCC(C(=O)NC2CCN(c3ccc(NC(=O)Nc4cccc(Oc5ccnc6cc(OC)c(OC)cc56)c4)cc3C(F)(F)F)CC2)CC1	87	39	1300	–

Continued, in another order:

GI50 [1] [nM]	GI50 [2] [nM]	Structure (SMILES)	GI50 at 72 h [3] [nM]	also measured
59	42	COc1cc2nccc(Oc3cccc(NC(=O)Nc4ccc(N5CCC(NC(=O)CCN6CCOCC6)CC5)c(C(F)(F)F)c4)c3)c2cc1OC	3600	–
460	250	COc1cc2nccc(Oc3cccc(NC(=O)Nc4ccc(N5CCC(CNC(=O)CCC6CCCCN6C)CC5)c(C(F)(F)F)c4)c3)c2cc1OC (configuration not stated)	4400	–
581	130	COc1cc2nccc(Oc3cccc(NC(=O)Nc4ccc(N5CCC(NC(=O)CN)CC5)c(C(F)(F)F)c4)c3)c2cc1OC	5000	–
340	430	COc1cc2nccc(Oc3cccc(NC(=O)Nc4ccc(N5CCC(NC(=O)CC(C)(C)C)CC5)c(C(F)(F)F)c4)c3)c2cc1OC	> 10000	–
> 10000	> 10000	CCC(=O)NC1CCN(c2ccc(NC(=O)C3(C(=O)Nc4cccc(Oc5ccnc6cc(OC)c(OC)cc56)c4)CC3)cc2C(F)(F)F)CC1	> 10000	–
53	38	COc1cc2nccc(Oc3cccc(NC(=O)Nc4ccc(N5CCC(NC(=O)CN(C)C)CC5)c(C(F)(F)F)c4)c3)c2cc1OC	2900	–
321	20	COc1cc2nccc(Oc3cccc(NC(=O)Nc4ccc(N5CCC(NC(=O)c6cccnc6)CC5)c(C(F)(F)F)c4)c3)c2cc1OC	7000	–
71	120	CCC(=O)NC1CCN(c2ccc(NC(=O)Nc3cccc(Oc4ccnc5cc(OC)c(OC)cc45)c3)cc2C(F)(F)F)CC1	1500	–
170	130	COc1cc2nccc(Oc3cccc(NC(=O)Nc4ccc(N5CCC(NC(=O)C6CCCN(C(=O)OC(C)(C)C)C6)CC5)c(C(F)(F)F)c4)c3)c2cc1OC (configuration not stated)	510	–
3800	3900	COc1cc2nccc(Oc3cccc(NC(=O)Nc4ccc(N5CCC(NS(C)(=O)=O)CC5)c(C(F)(F)F)c4)c3)c2cc1OC	> 10000	–
> 10000	340	CCC(=O)Nc1ccc(N2CCC(NC(=O)Nc3cccc(Oc4ccnc5cc(OC)c(OC)cc45)c3)CC2)c(C(F)(F)F)c1	> 10000	–
46	110	COc1cc2nccc(Oc3cccc(NC(=O)Nc4ccc(N5CCC(NC(C)=O)CC5)c(C(F)(F)F)c4)c3)c2cc1OC	7100	–
